Experimental data of several laboratories.
Each line is one published result; the experiments were not run side by side.
Sample: plasma
Route: oral

CO[C@H]1CC[C@H](N2C(=O)CNc3ncc(-c4ccc(C(C)(C)O)nc4)nc32)CC1
AUC(0-inf) (human; 45 mg; patients): 1690 ng·h/mL

Cn1cc(-c2ccc(S(=O)(=O)[C@@H]3C[C@@H](C(=O)NC4(C#N)CC4)N(C(=O)C4(C(F)(F)F)CC4)C3)c(C(F)(F)F)c2)cn1
AUC(0-inf) (human; 30 mg; single dose, fasted, healthy volunteers): 3240 ng·h/mL

COc1ccc([C@@H]2CN(C(=O)[C@@H](O)CO)C[C@@]2(C)[C@@H](C)O)cc1OC1CN(c2ccc(C)cn2)C1
AUC(0-inf) (human; 1.5 mg; single dose, healthy volunteers): 524 ng·h/mL

CC(C)n1cc(C#N)c2cc(-n3cc(C(=O)O)cn3)ccc21
AUC(0-inf) (human; 25 mg; single dose, fasted, healthy volunteers): 5190 ng·h/mL

C[C@@]1(c2cc(NC(=O)c3ccc(C#N)cn3)ccc2F)C=CSC(N)=N1
AUC(0-inf) (human; 150 mg; single dose): 14500 ng·h/mL

CC(C)(Sc1ccncc1-c1ccc(C#N)c2ccccc12)C(=O)O
AUC(0-inf) (male human; 20 mg; single dose, fasted, healthy volunteers): 540 ng·h/mL

CC(C)(O)c1ccccc1-c1ccc2[nH]c(/C=C/c3ccc(C(F)(F)F)cc3)nc2c1
AUC(0-inf) (male human; 10 mg; single dose, fasted): 2110 ng·h/mL

CCc1nc2c(C)cc(N3CCN(CC(=O)N4CC(O)C4)CC3)cn2c1N(C)c1nc(-c2ccc(F)cc2)c(C#N)s1
AUC(0-inf) (human; 300 mg; fed, healthy volunteers): 16400 ng·h/mL
